Results from ChEMBL document CHEMBL1125337, “Synthesis and antibacterial activity of a series of basic amides of teicoplanin and deglucoteicoplanin with polyamines” (J Med Chem, 1992).
≈ marks a conversion by molar mass, not a printed value.

Tests used:
Staphylococcus aureus = assay: Minimum inhibitory concentration against Staphylococcus aureus L 165; type: functional
Summary of the method: (§1)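 MIC (µg/mL) by microbroth dilution in Iso-Sensitest broth; final inoculum 10^4 cfu/mL; 24 h at 37 °C in air.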

Streptococcus pneumoniae = assay: Minimum inhibitory concentration against Streptococcus pneumoniae L 44; type: functional
Summary of the method: (§2)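 MIC (µg/mL) by microbroth dilution in Todd-Hewitt broth, final inoculum 10^4 cfu/mL, incubated 24 h at 37 °C in air.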

Escherichia coli = assay: Minimum inhibitory concentration against Escherichia coli L 47; type: functional; summary of the method: as §1
Pseudomonas aeruginosa = assay: Minimum inhibitory concentration against Pseudomonas aeruginosa ATCC 10145; type: functional; summary of the method: as §1
Streptococcus pyogenes = assay: Minimum inhibitory concentration against Streptococcus pyogenes L 49; type: functional; summary of the method: as §2
Proteus vulgaris = assay: Minimum inhibitory concentration against Proteus vulgaris ATCC 881; type: functional; summary of the method: as §1
[1] = system: Staphylococcus epidermidis; assay: Minimum inhibitory concentration against Staphylococcus epidermidis ATCC 12228; type: functional; summary of the method: as §1
Enterococcus faecalis = assay: Minimum inhibitory concentration against Enterococcus faecalis ATCC 7080; type: functional
Summary of the method: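 Microbroth dilution MIC (µg/mL), final inoculum 10^4 cfu/mL, incubated 24 h at 37 °C in air.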

[2] = system: Staphylococcus haemolyticus; assay: Minimum inhibitory concentration against Staphylococcus haemolyticus L 602; type: functional; summary of the method: as §1
[3] = Association constant to Ac2-L-Lys-D-Ala-D-Ala determined at pH 9; Value ranges from (9.5E4-3.5E5)

SMILES	MIC (Staphylococcus aureus)	MIC (Streptococcus pneumoniae)	MIC (Escherichia coli)	MIC (Pseudomonas aeruginosa)	MIC (Streptococcus pyogenes)	MIC (Proteus vulgaris)	MIC [1]	MIC (Enterococcus faecalis)	MIC [2]	Ka [3]
CN(C)CCCN1CCCCN(C(=O)[C@H]2NC(=O)[C@H]3NC(=O)[C@H](NC(=O)[C@@H]4NC(=O)[C@H]5NC(=O)[C@@H](Cc6ccc(c(Cl)c6)Oc6cc4cc(c6O)Oc4ccc(cc4Cl)[C@H]3O)NC(=O)[C@H](N)c3ccc(O)c(c3)Oc3cc(O)cc5c3)c3ccc(O)c(c3)-c3c(O)cc(O)cc32)CCCC1	0.063 µg/mL (≈ 0.0447 µM)	0.125 µg/mL (≈ 0.0888 µM)	8 µg/mL (≈ 5.68 µM)	32 µg/mL (≈ 22.7 µM)	0.063 µg/mL (≈ 0.0447 µM)	128 µg/mL (≈ 90.9 µM)	0.063 µg/mL (≈ 0.0447 µM)	0.125 µg/mL (≈ 0.0888 µM)	–	–
NCCCN1CCCCN(CCCNC(=O)[C@H]2NC(=O)[C@H]3NC(=O)[C@H](NC(=O)[C@@H]4NC(=O)[C@H]5NC(=O)[C@@H](Cc6ccc(c(Cl)c6)Oc6cc4cc(c6O)Oc4ccc(cc4Cl)[C@H]3O)NC(=O)[C@H](N)c3ccc(O)c(c3)Oc3cc(O)cc5c3)c3ccc(O)c(c3)-c3c(O)cc(O)cc32)CCCC1	0.063 µg/mL (≈ 0.0438 µM)	0.125 µg/mL (≈ 0.087 µM)	4 µg/mL (≈ 2.78 µM)	16 µg/mL (≈ 11.1 µM)	0.063 µg/mL (≈ 0.0438 µM)	128 µg/mL (≈ 89.1 µM)	0.063 µg/mL (≈ 0.0438 µM)	0.125 µg/mL (≈ 0.087 µM)	0.125 µg/mL (≈ 0.087 µM)	–
CC(=O)N[C@@H]1[C@H](O[C@@H]2c3ccc(c(Cl)c3)Oc3cc4cc(c3O[C@@H]3O[C@@H](CO)[C@@H](O)[C@H](O)[C@@H]3NC(=O)CCCCCCC(C)C)Oc3ccc(cc3Cl)C[C@H]3NC(=O)[C@H](N)c5ccc(O)c(c5)Oc5cc(O)cc(c5)[C@H](NC3=O)C(=O)N[C@H]4C(=O)N[C@H]3C(=O)N[C@@H]2C(=O)N[C@H](C(=O)NCCCNCCNCCCN)c2cc(O)cc(O[C@H]4O[C@H](CO)[C@@H](O)[C@@H](O)[C@@H]4O)c2-c2cc3ccc2O)O[C@@H](CO)[C@@H](O)[C@@H]1O	0.25 µg/mL (≈ 0.123 µM)	0.125 µg/mL (≈ 0.0614 µM)	–	–	0.063 µg/mL (≈ 0.0309 µM)	–	0.125 µg/mL (≈ 0.0614 µM)	0.125 µg/mL (≈ 0.0614 µM)	0.125 µg/mL (≈ 0.0614 µM)	350000 M⁻¹
CCN(CC)CCN(CCCN)CCCNC(=O)[C@H]1NC(=O)[C@H]2NC(=O)[C@H](NC(=O)[C@@H]3NC(=O)[C@H]4NC(=O)[C@@H](Cc5ccc(c(Cl)c5)Oc5cc3cc(c5O)Oc3ccc(cc3Cl)[C@H]2O)NC(=O)[C@H](N)c2ccc(O)c(c2)Oc2cc(O)cc4c2)c2ccc(O)c(c2)-c2c(O)cc(O)cc21	0.125 µg/mL (≈ 0.0886 µM)	0.125 µg/mL (≈ 0.0886 µM)	32 µg/mL (≈ 22.7 µM)	128 µg/mL (≈ 90.7 µM)	0.125 µg/mL (≈ 0.0886 µM)	> 128 µg/mL	0.032 µg/mL (≈ 0.0227 µM)	0.125 µg/mL (≈ 0.0886 µM)	0.125 µg/mL (≈ 0.0886 µM)	–
CC(=O)N[C@@H]1[C@H](O[C@@H]2c3ccc(c(Cl)c3)Oc3cc4cc(c3O[C@@H]3O[C@@H](CO)[C@@H](O)[C@H](O)[C@@H]3NC(=O)CCCCCCC(C)C)Oc3ccc(cc3Cl)C[C@H]3NC(=O)[C@H](N)c5ccc(O)c(c5)Oc5cc(O)cc(c5)[C@H](NC3=O)C(=O)N[C@H]4C(=O)N[C@H]3C(=O)N[C@@H]2C(=O)N[C@H](C(=O)N2CCCCN(CCCN(C)C)CCCC2)c2cc(O)cc(O[C@H]4O[C@H](CO)[C@@H](O)[C@@H](O)[C@@H]4O)c2-c2cc3ccc2O)O[C@@H](CO)[C@@H](O)[C@@H]1O	0.125 µg/mL (≈ 0.0598 µM)	0.125 µg/mL (≈ 0.0598 µM)	–	–	0.063 µg/mL (≈ 0.0302 µM)	–	0.063 µg/mL (≈ 0.0302 µM)	0.125 µg/mL (≈ 0.0598 µM)	0.5 µg/mL (≈ 0.239 µM)	350000 M⁻¹
CC(=O)N[C@@H]1[C@H](O[C@@H]2c3ccc(c(Cl)c3)Oc3cc4cc(c3O[C@@H]3O[C@@H](CO)[C@@H](O)[C@H](O)[C@@H]3NC(=O)CCCCCCC(C)C)Oc3ccc(cc3Cl)C[C@H]3NC(=O)[C@H](N)c5ccc(O)c(c5)Oc5cc(O)cc(c5)[C@H](NC3=O)C(=O)N[C@H]4C(=O)N[C@H]3C(=O)N[C@@H]2C(=O)N[C@H](C(=O)NCCCN(CCCN)CCCN)c2cc(O)cc(O[C@H]4O[C@H](CO)[C@@H](O)[C@@H](O)[C@@H]4O)c2-c2cc3ccc2O)O[C@@H](CO)[C@@H](O)[C@@H]1O	0.125 µg/mL (≈ 0.061 µM)	0.063 µg/mL (≈ 0.0307 µM)	–	–	0.063 µg/mL (≈ 0.0307 µM)	–	0.125 µg/mL (≈ 0.061 µM)	0.125 µg/mL (≈ 0.061 µM)	2 µg/mL (≈ 0.976 µM)	350000 M⁻¹
CC(=O)N[C@@H]1[C@H](O[C@@H]2c3ccc(c(Cl)c3)Oc3cc4cc(c3O[C@@H]3O[C@@H](CO)[C@@H](O)[C@H](O)[C@@H]3NC(=O)CCCCCCC(C)C)Oc3ccc(cc3Cl)C[C@H]3NC(=O)[C@H](N)c5ccc(O)c(c5)Oc5cc(O)cc(c5)[C@H](NC3=O)C(=O)N[C@H]4C(=O)N[C@H]3C(=O)N[C@@H]2C(=O)N[C@H](C(=O)N2CCNCCNCCNCCNCCNCC2)c2cc(O)cc(O[C@H]4O[C@H](CO)[C@@H](O)[C@@H](O)[C@@H]4O)c2-c2cc3ccc2O)O[C@@H](CO)[C@@H](O)[C@@H]1O	0.25 µg/mL (≈ 0.118 µM)	0.063 µg/mL (≈ 0.0297 µM)	–	–	0.063 µg/mL (≈ 0.0297 µM)	–	0.125 µg/mL (≈ 0.059 µM)	0.125 µg/mL (≈ 0.059 µM)	8 µg/mL (≈ 3.77 µM)	350000 M⁻¹
N[C@H]1C(=O)N[C@@H]2Cc3ccc(c(Cl)c3)Oc3cc4cc(c3O)Oc3ccc(cc3Cl)[C@@H](O)[C@@H]3NC(=O)[C@H](NC(=O)[C@@H]4NC(=O)[C@@H](NC2=O)c2cc(O)cc(c2)Oc2cc1ccc2O)c1ccc(O)c(c1)-c1c(O)cc(O)cc1[C@@H](C(=O)NCCN1CCCCNCCCC1)NC3=O	0.125 µg/mL (≈ 0.0915 µM)	0.125 µg/mL (≈ 0.0915 µM)	8 µg/mL (≈ 5.86 µM)	64 µg/mL (≈ 46.8 µM)	0.063 µg/mL (≈ 0.0461 µM)	64 µg/mL (≈ 46.8 µM)	0.063 µg/mL (≈ 0.0461 µM)	0.125 µg/mL (≈ 0.0915 µM)	0.125 µg/mL (≈ 0.0915 µM)	–
CC(=O)N[C@@H]1[C@H](O[C@@H]2c3ccc(c(Cl)c3)Oc3cc4cc(c3O[C@@H]3O[C@@H](CO)[C@@H](O)[C@H](O)[C@@H]3NC(=O)CCCCCCC(C)C)Oc3ccc(cc3Cl)C[C@H]3NC(=O)[C@H](N)c5ccc(O)c(c5)Oc5cc(O)cc(c5)[C@H](NC3=O)C(=O)N[C@H]4C(=O)N[C@H]3C(=O)N[C@@H]2C(=O)N[C@H](C(=O)NCCCNCCCN)c2cc(O)cc(O[C@H]4O[C@H](CO)[C@@H](O)[C@@H](O)[C@@H]4O)c2-c2cc3ccc2O)O[C@@H](CO)[C@@H](O)[C@@H]1O	1 µg/mL (≈ 0.502 µM)	0.125 µg/mL (≈ 0.0627 µM)	–	–	0.125 µg/mL (≈ 0.0627 µM)	–	0.25 µg/mL (≈ 0.125 µM)	0.5 µg/mL (≈ 0.251 µM)	2 µg/mL (≈ 1 µM)	350000 M⁻¹
CC(=O)N[C@@H]1[C@H](O[C@@H]2c3ccc(c(Cl)c3)Oc3cc4cc(c3O[C@@H]3O[C@@H](CO)[C@@H](O)[C@H](O)[C@@H]3NC(=O)CCCCCCC(C)C)Oc3ccc(cc3Cl)C[C@H]3NC(=O)[C@H](N)c5ccc(O)c(c5)Oc5cc(O)cc(c5)[C@H](NC3=O)C(=O)N[C@H]4C(=O)N[C@H]3C(=O)N[C@@H]2C(=O)N[C@H](C(=O)NCCNCCCNCCN)c2cc(O)cc(O[C@H]4O[C@H](CO)[C@@H](O)[C@@H](O)[C@@H]4O)c2-c2cc3ccc2O)O[C@@H](CO)[C@@H](O)[C@@H]1O	0.125 µg/mL (≈ 0.0618 µM)	0.125 µg/mL (≈ 0.0618 µM)	–	–	0.063 µg/mL (≈ 0.0312 µM)	–	0.063 µg/mL (≈ 0.0312 µM)	0.125 µg/mL (≈ 0.0618 µM)	0.125 µg/mL (≈ 0.0618 µM)	350000 M⁻¹
N[C@H]1C(=O)N[C@@H]2Cc3ccc(c(Cl)c3)Oc3cc4cc(c3O)Oc3ccc(cc3Cl)[C@@H](O)[C@@H]3NC(=O)[C@H](NC(=O)[C@@H]4NC(=O)[C@@H](NC2=O)c2cc(O)cc(c2)Oc2cc1ccc2O)c1ccc(O)c(c1)-c1c(O)cc(O)cc1[C@@H](C(=O)N1CCNCCNCCNCCNCCNCC1)NC3=O	0.125 µg/mL (≈ 0.0868 µM)	0.25 µg/mL (≈ 0.174 µM)	> 128 µg/mL	> 128 µg/mL	0.25 µg/mL (≈ 0.174 µM)	> 128 µg/mL	0.125 µg/mL (≈ 0.0868 µM)	0.5 µg/mL (≈ 0.347 µM)	1 µg/mL (≈ 0.695 µM)	–
